The text below walks through data of ChEMBL document CHEMBL4229321, “Monoterpenoid Indole Alkaloids from Kopsia officinalis and the Immunosuppressive Activity of Rhazinilam” (J Nat Prod, 2017).

Data set [1] deals with T-cell line. Nature of the data set: Immunosuppressive activity in human T cells assessed as reduction in anti-CD3/anti-CD28 antibody-induced cell proliferation incubated for 72 hrs by CFSE based flow cytometry. It is filed as functional. Put shortly: (§1)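 Cells (10^6 cells/mL) labelled with 2.5 μM CFSE at 37 °C for 10 min. T cells from healthy donors (95% purity) were activated with plate-bound anti-CD3 (2 μg/mL) plus soluble anti-CD28 (1 μg/mL). Alternatively, PBMCs were mixed with equal numbers of 3000-rad-irradiated allogeneic PBMCs. Cells were cultured with or without drug for 72 h in RPMI 1640 with 10% FBS, and CFSE dilution was read by flow cytometry. Unstimulated cells served as 0% and stimulated untreated cells as 100%. IC50 was calculated from these.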
On the technique in general: A flow cytometer gives signals particle by particle.

The test system of data set [2] is T-cell line. Description: Induction of cell cycle arrest in anti-CD3/anti-CD28 antibody-stimulated human T cells assessed as accumulation at S phase at 0.1 uM incubated for 72 hrs by flow cytometry (reference value: 18.1%). It is filed as functional.
Data set [3] relates to T-cell line. Description: Effect on anti-CD3/anti-CD28 antibody-induced cell activation in human T cells assessed as effect on CD25 expression at 0.2 uM incubated for 24 hrs by flow cytometry (reference value: 69.1%). The data set is classed as functional.
Data set [4] has as its system T-cell line. Description: Induction of cell cycle arrest in anti-CD3/anti-CD28 antibody-stimulated human T cells assessed as accumulation at S phase at 5 uM incubated for 72 hrs by flow cytometry (reference value: 18.1%). The data set is classed as functional.
In data set [5] the test system is T-cell line. Nature of the data set: Effect on anti-CD3/anti-CD28 antibody-induced cell activation in human T cells assessed as effect on CD25 expression at 0.2 to 5 uM incubated for 24 hrs by flow cytometry. The data set is classed as functional, cell-based.
Data set [6] has as its system T-cell line. Description: Effect on anti-CD3/anti-CD28 antibody-induced cell activation in human T cells assessed as effect on CD69 expression at 1 uM incubated for 24 hrs by flow cytometry (reference value: 41.2%). It is filed as functional.
The subject of data set [7] is T-cell line. Description: Induction of cell cycle arrest in anti-CD3/anti-CD28 antibody-stimulated human T cells assessed as accumulation at G0/G1 phase at 1 uM incubated for 72 hrs by flow cytometry (reference value: 66.6%). It is filed as functional.
Data set [8] deals with T-cell line. Nature of the data set: Effect on anti-CD3/anti-CD28 antibody-induced cell activation in human T cells assessed as effect on CD25 expression at 5 uM incubated for 24 hrs by flow cytometry (reference value: 69.1%). It is filed as functional.
Data set [9] has as its system T-cell line. Nature of the data set: Cytotoxicity in human T cells assessed as reduction in cell viability at 20 to 320 uM incubated for 72 hrs by CCK8 assay. The data set is classed as cell-based. The procedure, abridged:
(§2)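 Naive human T cells or PBMCs (10^6 cells/mL) exposed to 20, 40, 80, 160 or 320 μM or vehicle for 72 h. Viability read by CCK-8 as OD450, with untreated cells set to 100%. Mean ± SEM, n = 5 per group, three independent experiments.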
In general terms: Tetrazolium dyes change colour on reduction, which living cells bring about.

In data set [10] the test system is T-cell line. Nature of the data set: Induction of cell cycle arrest in anti-CD3/anti-CD28 antibody-stimulated human T cells assessed as accumulation at G2/M phase at 1 uM incubated for 72 hrs by flow cytometry (reference value: 15.3%). The data set is classed as functional.
Data set [11] relates to T-cell line. Description: Effect on anti-CD3/anti-CD28 antibody-induced cell activation in human T cells assessed as effect on CD69 expression at 5 uM incubated for 24 hrs by flow cytometry (reference value: 41.2%). The data set is classed as functional.
Data set [12] deals with T-cell line. Description: Effect on anti-CD3/anti-CD28 antibody-induced cell activation in human T cells assessed as effect on CD69 expression at 0.2 to 5 uM incubated for 24 hrs by flow cytometry. The data set is classed as functional, cell-based.
For data set [13], the system named is T-cell line. Nature of the data set: Induction of cell cycle arrest in anti-CD3/anti-CD28 antibody-stimulated human T cells assessed as accumulation at G2/M phase at 0.2 uM incubated for 72 hrs by flow cytometry (reference value: 15.3%). The data set is classed as functional.
In data set [14] the test system is T-cell line. Nature of the data set: Induction of cell cycle arrest in anti-CD3/anti-CD28 antibody-stimulated human T cells assessed as accumulation at G0/G1 phase at 5 uM incubated for 72 hrs by flow cytometry (reference value: 66.6%). The data set is classed as functional.
The subject of data set [15] is T-cell line. Description: Effect on anti-CD3/anti-CD28 antibody-induced cell activation in human T cells assessed as effect on CD69 expression at 0.2 uM incubated for 24 hrs by flow cytometry (reference value: 41.2%). The data set is classed as functional.
The subject of data set [16] is T-cell line. Description: Immunosuppressive activity in human T cells assessed as reduction in alloantigen stimulation-induced cell proliferation incubated for 72 hrs by CFSE based flow cytometry. It is filed as functional. The procedure, abridged: as §1
Data set [17] has as its system T-cell line. Description: Induction of cell cycle arrest in anti-CD3/anti-CD28 antibody-stimulated human T cells assessed as accumulation at S phase at 1 uM incubated for 72 hrs by flow cytometry (reference value: 18.1%). The data set is classed as functional.
The subject of data set [18] is T-cell line. Description: Induction of cell cycle arrest in anti-CD3/anti-CD28 antibody-stimulated human T cells assessed as accumulation at G2/M phase at 5 uM incubated for 72 hrs by flow cytometry (reference value: 15.3%). It is filed as functional.
The test system of data set [19] is T-cell line. Nature of the data set: Induction of cell cycle arrest in anti-CD3/anti-CD28 antibody-stimulated human T cells assessed as accumulation at S phase at 0.2 uM incubated for 72 hrs by flow cytometry (reference value: 18.1%). It is filed as functional.
For data set [20], the system named is T-cell line. Description: Inhibition of IL6 production in anti-CD3/anti-CD28 antibody-stimulated human T cells at 0.2 to 5 uM incubated for 48 hrs by ELISA. The data set is classed as functional, cell-based. The procedure, abridged:
(§3)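 Human T cells (10^6 cells/mL) treated with 0.2, 1 or 5 μM drug, LY-294002 (50 μM) or vehicle and activated with anti-CD3 (2 μg/mL) plus soluble anti-CD28 (1 μg/mL) for 48 h. Supernatant IL-6 and IL-17 were quantified by ELISA against recombinant cytokine standard curves. Mean ± SEM, n = 5 per group, three independent experiments.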

The subject of data set [21] is T-cell line. Nature of the data set: Induction of cell cycle arrest in anti-CD3/anti-CD28 antibody-stimulated human T cells assessed as accumulation at G0/G1 phase at 0.2 uM incubated for 72 hrs by flow cytometry (reference value: 66.6%). It is filed as functional.
For data set [22], the system named is PBMC. Nature of the data set: Cytotoxicity in human PBMC cells assessed as reduction in cell viability at 20 to 320 uM incubated for 72 hrs by CCK8 assay. The data set is classed as cell-based. Put shortly:
as §2

The subject of data set [23] is T-cell line. Nature of the data set: Inhibition of IL17 production in anti-CD3/anti-CD28 antibody-stimulated human T cells at 0.2 to 5 uM incubated for 48 hrs by ELISA. The data set is classed as functional, cell-based. The procedure, abridged: as §3
For orientation: ELISA stands for enzyme-linked immunosorbent assay.

Data set [24] has as its system T-cell line. Description: Effect on anti-CD3/anti-CD28 antibody-induced cell activation in human T cells assessed as effect on CD25 expression at 1 uM incubated for 24 hrs by flow cytometry (reference value: 69.1%). It is filed as functional.
The subject of data set [25] is T-cell line. Description: Effect on anti-CD3/anti-CD28 antibody-induced cell activation in human T cells assessed as effect on CD69 expression at 0.1 uM incubated for 24 hrs by flow cytometry (reference value: 41.2%). It is filed as functional.
Data set [26] relates to T-cell line. Nature of the data set: Effect on anti-CD3/anti-CD28 antibody-induced cell activation in human T cells assessed as effect on CD25 expression at 0.1 uM incubated for 24 hrs by flow cytometry (reference value: 69.1%). The data set is classed as functional.

Each structure is given as a SMILES string. Active and inactive are the calls of the source. The calls are words filed in the database; no cut-off is given here.

By IC50 is commonly meant the midpoint of a concentration-inhibition curve. As to `O=C1[C@H]2CN3CCC[C@]45CC[C@@]6(Nc7ccccc7[C@@]26[C@@H]34)[C@@]1(O)C5`, in [1], the IC50 stood at 25.4 µM.

As for `COC(=O)N1c2c(OC)cccc2[C@@]23[C@H]4CN5CCC[C@@](CC[C@]12C(=O)O)(CC4=O)[C@H]53`, the IC50 in [1] worked out at 27.8 µM.

On to `C[N+]12CCC[C@]34CC[C@@]5(Nc6ccccc6[C@]5(CC1)[C@H]32)[C@H](C(=O)[O-])C4` (some centres undefined), for which the IC50 in [1] turned out to be 21.6 µM.

Consider `CC(=O)O[C@H]1C(=O)[C@@]2(C)[C@H]([C@H](OC(=O)c3ccccc3)[C@]3(O)C[C@H](OC(=O)[C@H](O)[C@@H](NC(=O)c4ccccc4)c4ccccc4)C(C)=C1C3(C)C)[C@]1(OC(C)=O)CO[C@@H]1C[C@@H]2O` [PACLITAXEL], for which, in data set [2], the Activity is listed as 16.9%.

Turning to `CC[C@]12CCCn3ccc(c31)-c1ccccc1NC(=O)CC2` [RHAZINILAM], the Activity in data set [3] is reported as 68.8%; in [4], 17.6%; in [6], 42.4%; in data set [7], 57.4%; in [8], 69.3%; in data set [9] it was “Non-Toxic”. Further, the Activity in [10] worked out at 22.9%; in [11], 41.6%; in [13], 16.7%; in data set [14] it was 42.1%; in data set [15], 41.1%; in data set [17], 19.7%. For the same compound, the Activity is on record as 40.3% in data set [18]; 16.8% in data set [19]; 66.5% in data set [21]; “Non-Toxic” in data set [22]; 70.3% in data set [24]. Besides, the result in data set [5] and in data set [12] was inactive. Further, the figures for the IC50 in data set [1] and in data set [16] were 1 µM and 1.1 µM, respectively. The inhibition entry in data set [20] and in data set [23] was “Active” each time.

Regarding `C=CC[C@@H]1/C=C(\C)C[C@H](C)C[C@H](OC)[C@H]2O[C@@](O)(C(=O)C(=O)N3CCCC[C@H]3C(=O)O[C@H](/C(C)=C/[C@@H]3CC[C@@H](O)[C@H](OC)C3)[C@H](C)[C@@H](O)CC1=O)[C@H](C)C[C@@H]2OC` [TACROLIMUS ANHYDROUS], the Activity is 13.1% in data set [25] and 6.8% in data set [26].
